Screens deposited in PubChem by The Scripps Research Institute Molecular Screening Center.
CHRM5 agonist: agonists of human muscarinic M5 receptor (CHRM5). P08912. CHO-K1 hM5 cells, Fluo-8 calcium fluorescence; 0% DMSO wells, 100% maximal acetylcholine response. activation, % at 3 µM. 360,000 tested, 0.19% active. AID 624037;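 active = activation above the run's mean over test compounds plus 3 SD, cut at about 23% in these data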;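 also: signal is peak over basal fluorescence ratio across the kinetic read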
M4 ag: CHRM4 agonism in calcium assay. P08173. CHO-K1 hM4/Gqi5, Fluo-8 calcium fluorescence; vehicle 0%, full acetylcholine response 100%. activation, % at 3 µM. 360,000 tested, 0.14% active. AID 624127;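 active = activation above the run mean over all test wells plus 3 SD, cut at about 32% in these data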;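 also: peak over basal fluorescence ratio per well then scaled between controls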
Target sequence (P08173 whole entry, looked up): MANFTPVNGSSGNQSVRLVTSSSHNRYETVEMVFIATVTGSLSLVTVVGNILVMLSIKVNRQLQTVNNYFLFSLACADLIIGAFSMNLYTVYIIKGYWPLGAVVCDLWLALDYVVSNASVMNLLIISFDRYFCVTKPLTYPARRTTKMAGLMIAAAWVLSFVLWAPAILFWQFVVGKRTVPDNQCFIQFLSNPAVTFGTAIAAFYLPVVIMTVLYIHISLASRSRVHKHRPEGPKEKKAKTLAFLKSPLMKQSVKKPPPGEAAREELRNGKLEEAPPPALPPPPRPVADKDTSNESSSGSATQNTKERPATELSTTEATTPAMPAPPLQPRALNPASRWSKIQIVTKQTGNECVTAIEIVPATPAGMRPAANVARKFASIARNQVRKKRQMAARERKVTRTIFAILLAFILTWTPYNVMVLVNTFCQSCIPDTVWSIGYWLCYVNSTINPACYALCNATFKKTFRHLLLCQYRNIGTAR
CHRM5 PAM: CHRM5 positive allosteric modulation | AID 624038 | CHO-K1 hM5, Fluo-8 calcium, ACh EC20 PAM; 0% = ACh EC20, 100% = ACh EC100 | 360,000 tested, 0.3% active | activation, % at 3 µM | P08912;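 active = activation above the run cutoff, the mean activation of all test compounds plus 3 SD, cut at about 18% in these data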
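System: CHO-K1 cell line with stable human muscarinic M5 receptor expression | Also added: EC20 acetylcholine as agonist stimulus | Compound: One concentration, 3 µM final (nominal) | Timing: Fluo-8 loading 80 min at 37 °C plus 30 min room temperature | Measured by: Fluo-8 calcium dye fluorescence, kinetic read | Read-out basis: % activation, ACh-normalized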
CHRM4 antagonist: antagonists of human muscarinic M4 receptor (CHRM4); AID 624125; P08173; inhibition, % at 3 µM; CHO-hM4 cells, ACh EC80, Fluo-8 calcium fluorescence; 360,000 tested, 0.73% active;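 active = inhibition above its plate's cutoff, the mean inhibition of sample wells plus 3 SD, cut at about 27% in these data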
M4 PAM: potentiates acetylcholine response at human M4 receptor; 360,000 tested, 0.4% active; AID 624126; activation, % at 3 µM; CHO-K1 hM4/Gqi5, Fluo-8 calcium fluorescence, ACh EC20; 0% = ACh EC20, 100% = maximal ACh; P08173;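 active = activation above its plate's cutoff, the mean activation of sample wells plus 3 SD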
CHRM5 antagonist: blocks acetylcholine activation of human M5 receptor. 360,000 tested, 0.59% active. AID 624040. CHO-hM5 cells, Fluo-8 calcium fluorescence, ACh EC80. inhibition, % at 3 µM;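 active = inhibition above a per-plate cutoff, the mean of that plate's test compounds plus 3 SD, cut at about 27% in these data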
A number is an active result; i = inactive; ! = a repeat was not active. Shown are actives, neighbours in structure and some others; about 1.9% of the full set was active somewhere.

SMILES	CHRM5 agonist	M4 ag	CHRM5 PAM	CHRM4 antagonist	M4 PAM	CHRM5 antagonist
c1ccc(CN2CCN(C3CCCSc4ccccc43)CC2)cc1 (stereo unspecified)	i	i	i	35	i	i
Brc1ccc(C2=CC(c3cccs3)n3ncnc3N2)cc1 (stereo unspecified)	26.5	36.5	i	i	i	i
Cc1c(C(=O)Nc2ccc3c(c2)OCCO3)oc2ccc(Br)cc12	i	i	i	i	23.2	i
Cc1c2cc(O)c(=O)cc-2oc2cc(O)c(O)cc12	i	i	i	i	i	i
CCCN(CC(=O)Nc1ccccc1C)C(=O)CCNC(=O)c1ccccc1Cl	i	i	i	i	i	i
Cc1ccc(CNC(=O)C2COc3ccccc3O2)cc1 (stereo unspecified)	i	i	i	i	i	i
CCC(=O)C1CCCN(C(=O)CCc2nnc(C3(c4ccc(Cl)cc4)CCC3)o2)C1 (stereo unspecified)	i	i	i	i	21	i
O=C(NCC1CCCO1)c1ccc(N2CCCCC2)c([N+](=O)[O-])c1 (stereo unspecified)	i	i	i	i	i	i
COc1ccccc1-c1sc2cc3c(cc2c1-c1ccc(OCCN2CCCCC2)cc1)OCO3	i	i	i	35	i	i
COc1ccccc1Oc1ccc2c(c1)C(=O)N(c1cccc3ncccc13)C2=O	i	i	i	i	i	39
COc1ccc2c(c1)[nH]c1c(N3CCSCC3)ncnc12	i	i	i	i	i	i
O=C(O)c1ccccc1C(=O)Nc1ccccn1	i	i	i	i	i	i
Cc1noc(C)c1S(=O)(=O)Nc1ccc2c(c1)C(=O)N([C@H](C)CO)C[C@H](C)[C@@H](CN(C)S(=O)(=O)c1ccc(F)cc1)O2	i	i	i	i	i	i
N#Cc1ccc(NC(=O)Nc2cccc(C#N)c2)cc1	i	i	i	i	i	32
Cc1cc(NC(=O)c2cc3ccccc3o2)ccc1NC(=O)c1ccccc1	i	i	i	i	i	i
C#CCN(C)CC/C=C1\c2ccccc2CSc2ccccc21	i	i	i	32	i	37
CCN(CC)c1ccc(/C=C/C(=O)C2C(=O)C=C(C)OC2=O)cc1 (stereo unspecified)	184	49	i	i	i	42
CC(=O)N1c2ccc(S(=O)(=O)N3CCC(C(=O)N4CCN(c5cc(Cl)ccc5C)CC4)CC3)cc2CC1C (stereo unspecified)	i	i	i	36	i	28
O=C(CN1C(=O)CCC1=O)Nc1ccc(Br)cc1	i	i	i	i	i	i
COC(=O)CCCCCCCCCC[N+]1(C)CCCCC1	i	i	i	31	i	i
COc1ccc(CCNC(=O)c2cc(-c3cc(C)cc(C)c3O)n[nH]2)cc1OC	i	i	i	39	i	i
CCC(=O)c1ccc2c(c1)N(CCCN(C)C)c1ccccc1S2	i	i	i	39	i	74
COCCCOc1ccnc(CS(=O)c2nc3ccccc3[nH]2)c1C (stereo unspecified)	i	i	i	i	i	i
O=C(CN1CCCCC1)N1c2ccccc2Oc2ccccc21	i	i	i	37	i	i
Cc1onc(-c2c(F)cccc2Cl)c1C(=O)NC1CC1	i	i	i	i	i	i
SMILES	CHRM5 agonist	M4 ag	CHRM5 PAM	CHRM4 antagonist	M4 PAM	CHRM5 antagonist
O=C(Nc1ccc([N+](=O)[O-])cc1)Nc1ccc(Cl)cc1F	i	i	i	i	i	41
C1=CC2CC1CC2CN1CCN(c2ccccc2)CC1 (stereo unspecified)	i	i	i	i	i	i
O=C(O)c1cc(-c2cccs2)[nH]n1	i	i	i	i	28	i
CC1(C#CC[N+]2(C)CCCCC2)CCC2C(O1)c1ccccc1OC2(C)C (stereo unspecified)	76	84	i	79	i	88
COc1ccc(NS(=O)(=O)c2ccc(C(=O)N(C)Cc3cccs3)cc2)cc1	26	i	i	i	i	i
O=C(NC1CCCCCCC1)c1cc(COc2ccc3ncccc3c2)on1	i	i	i	34	i	36
N#C/C(=C\c1cccc(NC(=O)c2ccccc2Cl)c1)C(=O)NCCc1ccccc1	i	i	i	i	i	i
Cc1ccc(N2C(=O)CSC2c2c(F)cccc2Cl)cc1 (stereo unspecified)	i	i	i	86	i	68
CC[N+](C)(CC)CCC(c1ccccc1)C1CCCCC1 (stereo unspecified)	i	i	i	97.1	i	99.0
CCCNC(=O)c1ccccc1C(=O)NC1(C(=O)NCCC)CCCC1	i	i	i	i	i	i
CC(=O)Nc1cccc(C(=O)N2CCN(Cc3ccccc3)CC2)c1	i	i	i	i	20	i
Fc1ccccc1CN1CCCCCCC1	i	i	i	i	i	i
CC1Cc2ccccc2N1C(=O)CN1CCCCC1 (stereo unspecified)	i	i	i	i	i	i
CN1C(=O)c2ccc(C(=O)NCc3ccco3)cc2C1=O	i	i	i	i	i	i
NC(=O)c1nsc(C(=O)N(c2ccc3c(c2)OCO3)C(C(=O)NCC2CCCO2)c2ccc(F)cc2)c1N (stereo unspecified)	i	i	18.8	i	23.5	i
CCOc1ccccc1NC(=O)C(OC(=O)c1ccc(CC)cc1)c1ccccc1 (stereo unspecified)	i	i	i	i	i	i
Cc1noc(C)c1C(=O)Nc1ccc(S(=O)(=O)N2CCC(C)CC2)cc1	i	i	i	i	i	i
COc1ccc(C(=O)/C(=C\c2ccco2)N2C=CC=CC2=C(C#N)C#N)cc1	i	i	i	i	i	i
CCN(C(=O)CSc1nc2ccccc2c(=O)n1Cc1ccc(C)cc1)C1CCS(=O)(=O)C1 (stereo unspecified)	i	i	i	i	i	i
CCCCn1c(N)c(N(CCC(C)C)C(=O)C2CC(=O)N(c3ccc(OC)cc3OC)C2)c(=O)[nH]c1=O (stereo unspecified)	i	i	i	i	i	i
CC(=O)N1CCN(C(=O)CCCNC(=O)c2ccc(Cl)cc2)CC1	i	i	i	i	i	i
CC(C)CCN1C(=O)c2ccccc2C1C(=O)NCc1cccnc1 (stereo unspecified)	i	i	i	i	20.9	i
Cc1c(Cl)cccc1NC(=S)NCCc1ccc(C(F)(F)F)cc1	i	i	i	i	i	i
COc1ccc(-n2nnnc2SCC(=O)Nc2cccc(O)c2)cc1	i	i	i	i	i	i
